Results collected from several papers.
Lines come from different studies, so protocols differ.
Target: Calcium/calmodulin-dependent protein kinase type II subunit alpha (CAMK2A, Homo sapiens, UniProt Q9UQM7)

Structure (SMILES)	observed	method	tested at	remaining binding
FC(F)(F)Oc1cccc(-c2cnc3ccc(-c4ccncc4)nn23)c1	cell-free assay	competition with immobilised ligand	5 µM	14%
Cn1nc(C(=O)NCc2ccc(C(=O)O)cc2)cc1-c1ccc2[nH]ccc2c1	cell-free assay	competition with immobilised ligand	0.1 µM	79%
Cc1cnn2ncc(-c3ccnc(N(C)C)n3)c2c1	binding	–	1 µM	86%
FC(F)(F)c1ccc2c(c1)nc(-c1cccnc1)n2C1CC1	cell-free assay	competition with immobilised ligand	1 µM	88%
O=C(NCCCN1CCOCC1)c1ccc(Nc2ncc(Cl)c(-c3ccc(Cl)s3)n2)cc1	binding	competition with immobilised ligand	1 µM	91%
N#CC1(c2ccccn2)CCN(Cc2cc(C(=O)N3CCCC3)c(=O)n3ccccc23)CC1	cell-free assay	competition with immobilised ligand	1 µM	84%
F[C@@H]1CCN(c2nccc(-c3cnn4ncccc34)n2)C1	binding	–	1 µM	100%
C=CC(=O)N1CCC(C(=O)NCC(=O)N2CCN(c3nc(-c4cnc(N)nc4C(F)F)nc(N4CCOCC4)n3)CC2)CC1	binding	competition with immobilised ligand	1 µM	96%
O=C(N1CCS(=O)(=O)CC1)N1C[C@H](c2ccc(OC(F)(F)F)cc2)C[C@H](c2nc(C3CC3)no2)C1	cell-free assay	competition with immobilised ligand	1 µM	100%
O=C(c1ccc(Nc2nccc(-c3cc4ccccc4s3)n2)cc1)N1CCC(N2CCCC2)CC1	binding	competition with immobilised ligand	1 µM	95%
O=c1nc(-c2ccccn2)sc2ccccc12	cell-free assay	competition with immobilised ligand	1 µM	100%
CN(C)c1nccc(-c2cnn3ncccc23)n1	binding	–	1 µM	62%
COc1ncc2cc3ccccc3nc2c1C#N	cell-free assay	competition with immobilised ligand	5 µM	95%
N[C@H]1CCN(c2nccc(-c3cnn4ncccc34)n2)C1	binding	–	1 µM	100%
O=C(NCCCN1CCOCC1)c1ccc(Nc2nccc(-c3cc4ccccc4s3)n2)cc1	binding	competition with immobilised ligand	1 µM	68%
COc1cnc(Nc2cccc(S(N)(=O)=O)c2)nc1N1CCN(c2ccccc2)C(=O)C1	binding	competition with immobilised ligand	1 µM	100%
O=C(Nc1cnc(Oc2ccc(F)cc2)nc1)N1CCc2ncccc2[C@@H]1c1ccc(F)cc1	cell-free assay	competition with immobilised ligand	1 µM	92%
O=C(NCC1CCOCC1)c1n[nH]cc1NC(=O)c1c(F)cccc1F	binding	competition with immobilised ligand	1 µM	94%
C[C@H]1CCN(c2nccc(-c3cnn4ncccc34)n2)C1	binding	–	1 µM	91%
c1cncc(-c2cccc(Nc3nccc(NC4CCCCC4)n3)c2)c1	binding	competition with immobilised ligand	10 µM	84%
Nc1ncc2c(n1)-c1c([nH]c3ccc(C#CC4CC4)cc13)CCCC2	binding	competition with immobilised ligand	1 µM	100%
CN(C)c1ncc(F)c(-c2cnn3ncccc23)n1	binding	–	1 µM	63%
